Activity and Reduction data for one compound are collected here from ChEMBL document CHEMBL1123619, “Isothiourea derivatives of 6-phenyl-2,3,5,6-tetrahydroimidazo[2,1-b]thiazole with broad-spectrum anthelmintic activity” (J Med Chem, 1987).

Structures are written as SMILES.

In one data set the test system is Mus musculus. Nature of the data set: Nematocidal activity against Nematospiroides dubius induced necropsy in mouse, after oral administration of 100 mg/kg of the compound. The class given is functional. An outline of the steps: (§1)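 Seven-week-old female LACA mice infected orally with 100 N. dubius L3 larvae; single gavage dose given at day 10 of infection, groups of four mice; necropsy 4 days later; percent activity from worm burdens of treated versus untreated groups.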

Data set [1] has as its system Heligmosomoides polygyrus. Nature of the data set: Nematocidal activity against Nematospiroides dubius induced necropsy in mouse, oral administration 200 mg/kg. It is filed as functional. Put shortly: as §1
In data set [2] the test system is Ovis aries. Nature of the data set: Antihelmethic activity expressed as the percentage of worms eliminated in the feces in sheep abomasum at peroral dose of 15 mg/kg against Trichostrongylus axei. It is filed as functional. The note with it: route oral. Put shortly: (§2)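 Sheep given a single dose, oral or subcutaneous. Total daily feces collected for 4 days after treatment and examined for expelled worms. Necropsy at day 7 after dosing; lungs, liver and gastrointestinal tract removed and remaining worms identified. Activity calculated by comparing worms passed in feces with those remaining at autopsy. Single animals per test unless otherwise indicated.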

For data set [3], the species on record is Ovis aries. Kind of data set: (§3) Antihelmethic activity expressed as the percentage of worms eliminated in the feces in sheep species. It is filed as functional. Put shortly:
(§4)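 Sheep; total daily faeces collected for 4 days after treatment and searched for expelled worms; necropsy 7 days post-dose with lungs, liver and GI tract examined and worms identified; activity from worms passed in faeces versus worms remaining in host at autopsy.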

In data set [4] the test system is Ovis aries. Nature of the data set: Antihelmethic activity expressed as the percentage of worms eliminated in the feces in sheep large bowel at peroral dose of 15 mg/kg against Oesophagostomum columbianum. The class given is functional. The settings on record: route oral. Put shortly: as §2
Data set [5] has as its system Ovis aries. Kind of data set: Antihelmethic activity expressed as the percentage of worms eliminated in the feces in sheep large bowel at subcuteneous dose of 30 mg/kg against Trichuris ovis. The class given is functional. Put shortly: as §2
The next data set has as its system Fasciola hepatica. Nature of the data set: Anthelmintic activity against adult liver fluke (Fasciola hepatica) in sheep following 30 mg/kg p.o. The class given is functional. The settings on record: route oral. An outline of the steps:
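Sheep dosed with a single oral dose. Fecal fluke egg output monitored after treatment. Animals necropsied only if the fecal egg count fell. Postmortem Fasciola hepatica burdens compared with untreated control sheep (mean of 10 controls). Single animals per test unless otherwise indicated, with group size given in parentheses. I denotes no effect on fecal fluke egg output.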

Data set [6] has as its system Ovis aries. Kind of data set: Antihelmethic activity expressed as the percentage of worms eliminated in the feces in sheep small intestine at peroral dose of 15 mg/kg against Capillaria species. The class given is functional. The note with it: route oral. An outline of the steps: as §2
Data set [7] has as its system Ovis aries. Nature of the data set: Antihelmethic activity expressed as the percentage of worms eliminated in the feces in sheep small intestine at peroral dose of 15 mg/kg against Strongyloides papillosus. It is filed as functional. The note with it: route oral. Put shortly:
as §2

The subject of data set [8] is Ovis aries. Kind of data set: Antihelmethic activity expressed as the percentage of worms eliminated in the feces in sheep small intestine at peroral dose of 30 mg/kg against Bunostomum trigonocephalum. The class given is functional. The settings on record: route oral. An outline of the steps:
as §2

The subject of data set [9] is Ovis aries. Nature of the data set: Antihelmethic activity expressed as the percentage of worms eliminated in the feces in sheep small intestine at peroral dose of 30 mg/kg against Nematodirus species. The class given is functional. The note with it: route oral. Put shortly:
as §2

For data set [10], the system named is Ovis aries. Kind of data set: Toxic activity expressed as the percentage against liver fluke in the sheep at 300 mg/kg peroral administration of dose; no toxic symptoms observed. It is filed as ADME, organism-based. More on the design: dose 300 mg/kg, route oral. The settings on record: in vivo, po.
The test system of data set [11] is Ovis aries. Nature of the data set: Antihelmethic activity expressed as the percentage of worms eliminated in the feces in sheep small intestine at subcuteneous dose of 30 mg/kg against Cooperia curticei. The class given is functional. An outline of the steps:
as §2

The species named for data set [12] is Ovis aries. The data set is described as §3. It is filed as functional. An outline of the steps:
as §4
The source holds these as a separate data set.

Data set [13] relates to Ovis aries. Kind of data set: Antihelmethic activity expressed as the percentage of worms eliminated in the feces in sheep large bowel at peroral dose of 15 mg/kg against Trichuris ovis. It is filed as functional. The settings on record: route oral. Put shortly:
as §2

Data set [14] concerns Ovis aries. Nature of the data set: Antihelmethic activity expressed as the percentage of worms eliminated in the feces in sheep large bowel at peroral dose of 30 mg/kg against chabertia ovina. It is filed as functional. The settings on record: route oral. An outline of the steps: as §2
Data set [15] relates to Ovis aries. Kind of data set: Antihelmethic activity expressed as the percentage of worms eliminated in the feces in sheep large bowel at peroral dose of 15 mg/kg against Lungworm Dictyocaulus filaria. It is filed as functional. The note with it: route oral. An outline of the steps:
as §2

Turning to `CS/C(=N\c1cccc(C2CN3CCSC3=N2)c1)Nc1ccc(C#N)cc1` (configuration not stated), the Activity is 100% with Mus musculus; 92% in the data set on Ovis aries [2]; 100% in the data set listed under Ovis aries [3]; 100% in the data set on Ovis aries [4]; 100% with Ovis aries [5]; 97% with Fasciola hepatica. The Activity in the data set on Ovis aries [6] is on record as 0%; in the data set on Ovis aries [7], 100%; with Ovis aries [8], 100%; with Ovis aries [9] it was 73%; in the data set with Ovis aries [10] it was “no toxic symptoms”; in the data set with Ovis aries [11], 91%. The Activity in the data set listed under Ovis aries [12] is on record as 95%; in the data set with Ovis aries [13], 100%; in the data set with Ovis aries [14], 100%; with Ovis aries [15], 100%. Moreover, in data set [1], the Reduction amounted to 100%.
